Experimental data reported in BindingDB's records for doi:10.1016/j.bmc.2012.11.002 (China Pharmaceutical University, 2012).

molecular target: Tissue factor (Homo sapiens, UniProt P13726); assay: Inhibition of tissue factor procoagulant activity in LPS-stimulated human THP1 cells preincubated for 1 hr before LPS addition measured after 5 hrs
Outline: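 THP-1 cells grown in RPMI-1640 with 10% heat-inactivated FCS, 37 °C, 5% CO2. Cells at 1 × 10⁶/mL pretreated 1 h with compound or 0.1% DMSO vehicle, then given 500 ng/mL LPS for 5 h. Cells were pelleted, resuspended, frozen/thawed three times, and the lysate incubated with prothrombin complex plus CaCl₂ (pH 7.3) 15 min at 37 °C. Factor Xa chromogenic substrate (0.5 mM) with EDTA was added and A405 read.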

Tissue factor, sequence (P13726 whole entry): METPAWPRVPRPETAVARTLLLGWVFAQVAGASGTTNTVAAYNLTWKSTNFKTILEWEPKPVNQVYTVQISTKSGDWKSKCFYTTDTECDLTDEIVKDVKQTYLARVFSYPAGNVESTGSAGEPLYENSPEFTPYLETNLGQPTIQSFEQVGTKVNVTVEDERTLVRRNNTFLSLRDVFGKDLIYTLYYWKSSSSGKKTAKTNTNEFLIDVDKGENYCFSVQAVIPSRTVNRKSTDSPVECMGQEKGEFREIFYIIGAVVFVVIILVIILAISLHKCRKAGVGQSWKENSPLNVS

| Compound | IC50 [µM] |
| --- | --- |
| COc1ccc2c(c1O)CN1CCc3cc4c(cc3[C@H]1C2)OCO4 [R-(+)-Tetrahydroberberrubine] | 0.0068 |
| CCCCCC(=O)Oc1c(OC)ccc2c1CN1CCc3cc4c(cc3C1C2)OCO4 (centres undefined) | 1.5 |
| COc1ccc2c(c1O)CN1CCc3cc4c(cc3[C@@H]1C2)OCO4 | 0.036 |
| COc1ccc2c(c1OC)CN1CCc3cc(O)c(O)cc3C1C2 (centres undefined) | 0.969 |
| COc1ccc2c(c1OC(=O)c1ccccc1)CN1CCc3cc4c(cc3C1C2)OCO4 (centres undefined) | 0.377 |
| COc1ccc2c(c1OC(=O)/C=C/c1ccccc1)CN1CCc3cc4c(cc3C1C2)OCO4 (centres undefined) | 0.0038 |
| CCC(=O)Oc1c(OC)ccc2c1CN1CCc3cc4c(cc3C1C2)OCO4 (centres undefined) | 0.119 |
| COc1cc2c(cc1OC)[C@@H]1Cc3ccc(OC)c(OC)c3CN1CC2 [(-)-Tetrahydropalmatine] | 0.023 |
| COc1ccc2c(c1OC)CN1CCc3cc4c(cc3C1C2)OCO4 (centres undefined) [9,10-dimethoxy-5,8,13,13a-tetrahydro-6H-[1,3]dioxolo[4,5-g]isoquino[3,2-a]isoquinoline] | 0.0084 |
| COc1cc2c(cc1OC)C1Cc3ccc(OC)c(O)c3CN1CC2 (centres undefined) | 0.187 |

The remaining lines, values ahead:

| IC50 [µM] | Compound |
| --- | --- |
| 0.202 | COc1cc(/C=C/C(=O)Oc2c(OC)ccc3c2CN2CCc4cc5c(cc4C2C3)OCO5)ccc1OC(C)=O (centres undefined) |
| 0.0088 | COc1ccc2c(c1O[C@@H]1O[C@H](CO)[C@@H](O)[C@H](O)[C@H]1O)CN1CCc3cc4c(cc3[C@H]1C2)OCO4 |
| 0.063 | COc1ccc2c(c1OC(C)=O)CN1CCc3cc4c(cc3C1C2)OCO4 (centres undefined) |
| 0.152 | COc1cc2c(cc1OC)[C@@H]1Cc3ccc(O)c(OC)c3CN1CC2 [(-)-Corydalmine] |
| 0.555 | COc1ccc2c(c1OC(=O)c1ccccc1OC(C)=O)CN1CCc3cc4c(cc3C1C2)OCO4 (centres undefined) |
| 0.017 | COc1cc2c(cc1OC)[C@@H]1Cc3ccc(OC)c(O[C@@H]4O[C@H](CO)[C@@H](O)[C@H](O)[C@H]4O)c3CN1CC2 |
| 0.015 | COc1cc2c(cc1OC)C1Cc3ccc(OC)c(OC)c3CN1CC2 (centres undefined) [2,3,9,10-Tetramethoxy-5,8,13,13a-tetrahydro-6H-isoquino[3,2-a]isoquinoline] |
| 0.013 | COc1cc2c(cc1OC)[C@H]1Cc3ccc(OC)c(O[C@@H]4O[C@H](CO)[C@@H](O)[C@H](O)[C@H]4O)c3CN1CC2 |
| 0.039 | COc1ccc2c(c1O[C@@H]1O[C@H](CO)[C@@H](O)[C@H](O)[C@H]1O)CN1CCc3cc4c(cc3[C@@H]1C2)OCO4 |
